Source: ChEMBL document CHEMBL5303300, “EUbOPEN Chemogenomics Library - Multiplex” (2023)
Values joined by “and” are separate entries in the source; they are usually repeats but may differ in a detail not shown here. Equal values may be shown once.

Columns and labels:
Assay type in all cases: toxicity, cell-based
[1] = tested on: Fibroblast; assay: Multiplex assay against human fibroblast; conditions: number of replicates 2
Outline: (§1)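 Compound was added to live cells that had been stained at seeding with Hoechst33342, BioTracker Green Microtubule Cytoskeleton Dye, MitoTracker Red and Annexin V Alexa Fluor 680, and imaging followed on a CQ1 microscope at 37°C and 5% CO2. CellPathfinder machine-learning gating divided cells into Hoechst high-intensity objects or normal cells, normal cells into healthy, pyknosed or fragmented nuclei, and pyknosed cells into mitotic or apoptotic. Tubulin, mitochondrial-mass and membrane-permeability phenotypes are per cents of healthy-nucleus cells.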

[2] = tested on: U2OS; assay: Multiplex assay against U2OS; conditions: human, number of replicates 2; outline: as §1
[3] = tested on: HEK-293T; assay: Multiplex assay against HEK293T; conditions: human, number of replicates 2; outline: as §1
[4] = 12 h, 1 µM, compound concentration 1 uM
[5] = 12 h, 10 µM, compound concentration 10 uM
[6] = 24 h, 1 µM, compound concentration 1 uM
[7] = 24 h, 10 µM, compound concentration 10 uM
[8] = 48 h, 1 µM, compound concentration 1 uM
[9] = 48 h, 10 µM, compound concentration 10 uM

## CN(C)C/C=C/C(=O)Nc1cc2c(Nc3ccc(F)c(Cl)c3)ncnc2cc1OC[C@@H]1CCCO1
[1]; [4]
  Population Apoptotic (%): 31% and 30%
  Population Fragmented Nuclei (%): 16% and 20%
  Population Healthy Nuclei (%): 57% and 60%
  Population Hoechst High Intensity Objects (%): 0%
  Population Membrane Permeable-Phenotype (%): 14% and 13%
  Population Mitochondria Different-Phenotype (%): 0% and 1%
  Population Mitotic Cells (%): 68% and 69%
  Population Normal (%): 99% and 100%
  Population Pyknosed Nuclei (%): 26% and 18%
  Population Tubulin-Different-Phenotype (%): 67% and 54%
  Total Cell Count: 169 and 229
[1]; [5]
  Population Apoptotic (%): 40% and 32%
  Population Fragmented Nuclei (%): 12% and 15%
  Population Healthy Nuclei (%): 41% and 47%
  Population Hoechst High Intensity Objects (%): 1% and 3%
  Population Membrane Permeable-Phenotype (%): 46% and 40%
  Population Mitochondria Different-Phenotype (%): 9% and 11%
  Population Mitotic Cells (%): 59% and 67%
  Population Normal (%): 98% and 96%
  Population Pyknosed Nuclei (%): 46% and 36%
  Population Tubulin-Different-Phenotype (%): 78% and 88%
  Total Cell Count: 181 and 317
[1]; [6]
  Population Apoptotic (%): 50% and 67%
  Population Fragmented Nuclei (%): 14% and 20%
  Population Healthy Nuclei (%): 65% and 66%
  Population Hoechst High Intensity Objects (%): 0%
  Population Membrane Permeable-Phenotype (%): 6% and 8%
  Population Mitochondria Different-Phenotype (%): 2% and 5%
  Population Mitotic Cells (%): 50% and 32%
  Population Normal (%): 99% and 100%
  Population Pyknosed Nuclei (%): 19% and 13%
  Population Tubulin-Different-Phenotype (%): 69% and 51%
  Total Cell Count: 155 and 235
[1]; [7]
  Population Apoptotic (%): 68% and 65%
  Population Fragmented Nuclei (%): 17% and 13%
  Population Healthy Nuclei (%): 27% and 29%
  Population Hoechst High Intensity Objects (%): 2% and 6%
  Population Membrane Permeable-Phenotype (%): 27% and 28%
  Population Mitochondria Different-Phenotype (%): 45% and 47%
  Population Mitotic Cells (%): 31% and 34%
  Population Normal (%): 97% and 93%
  Population Pyknosed Nuclei (%): 54% and 56%
  Population Tubulin-Different-Phenotype (%): 80% and 77%
  Total Cell Count: 147 and 216
[1]; [8]
  Population Apoptotic (%): 72% and 80%
  Population Fragmented Nuclei (%): 15% and 23%
  Population Healthy Nuclei (%): 68% and 64%
  Population Hoechst High Intensity Objects (%): 0% and 1%
  Population Membrane Permeable-Phenotype (%): 5% and 3%
  Population Mitochondria Different-Phenotype (%): 11% and 5%
  Population Mitotic Cells (%): 28% and 20%
  Population Normal (%): 100% and 98%
  Population Pyknosed Nuclei (%): 15% and 11%
  Population Tubulin-Different-Phenotype (%): 55% and 42%
  Total Cell Count: 157 and 217
[1]; [9]
  Population Apoptotic (%): 89% and 84%
  Population Fragmented Nuclei (%): 27% and 18%
  Population Healthy Nuclei (%): 24% and 32%
  Population Hoechst High Intensity Objects (%): 5% and 14%
  Population Membrane Permeable-Phenotype (%): 36% and 40%
  Population Mitochondria Different-Phenotype (%): 50% and 42%
  Population Mitotic Cells (%): 10% and 15%
  Population Normal (%): 94% and 85%
  Population Pyknosed Nuclei (%): 47% and 48%
  Population Tubulin-Different-Phenotype (%): 76%
  Total Cell Count: 128 and 187
[2]; [4]
  Population Apoptotic (%): 66% and 86%
  Population Healthy Nuclei (%): 40% and 79%
  Population Hoechst High Intensity Objects (%): 0%
  Population Membrane Permeable-Phenotype (%): 27% and 24%
  Population Mitochondria Different-Phenotype (%): 9% and 22%
  Population Mitotic Cells (%): 33% and 13%
  Population Normal (%): 100%
  Population Pyknosed Nuclei (%): 22% and 14%
  Population Tubulin-Different-Phenotype (%): 63% and 53%
[2]; [5]
  Population Apoptotic (%): 76% and 59%
  Population Healthy Nuclei (%): 23% and 66%
  Population Hoechst High Intensity Objects (%): 0%
  Population Membrane Permeable-Phenotype (%): 66% and 25%
  Population Mitochondria Different-Phenotype (%): 50% and 48%
  Population Mitotic Cells (%): 23% and 40%
  Population Normal (%): 100% and 99%
  Population Pyknosed Nuclei (%): 50% and 25%
  Population Tubulin-Different-Phenotype (%): 83% and 97%
[2]; [6]
  Population Apoptotic (%): 71% and 77%
  Population Healthy Nuclei (%): 42% and 74%
  Population Hoechst High Intensity Objects (%): 0%
  Population Membrane Permeable-Phenotype (%): 14% and 18%
  Population Mitochondria Different-Phenotype (%): 21% and 36%
  Population Mitotic Cells (%): 28% and 22%
  Population Normal (%): 100% and 99%
  Population Pyknosed Nuclei (%): 21% and 20%
  Population Tubulin-Different-Phenotype (%): 35% and 48%
[2]; [7]
  Population Apoptotic (%): 85% and 65%
  Population Hoechst High Intensity Objects (%): 0% and 1%
  Population Membrane Permeable-Phenotype (%): 100% and 35%
  Population Mitochondria Different-Phenotype (%): 80% and 70%
  Population Mitotic Cells (%): 14% and 34%
  Population Normal (%): 100% and 98%
  Population Pyknosed Nuclei (%): 46% and 37%
  Population Tubulin-Different-Phenotype (%): 100% and 93%
[2]; [8]
  Population Apoptotic (%): 66% and 88%
  Population Healthy Nuclei (%): 39% and 76%
  Population Hoechst High Intensity Objects (%): 0%
  Population Membrane Permeable-Phenotype (%): 27% and 14%
  Population Mitochondria Different-Phenotype (%): 45% and 26%
  Population Mitotic Cells (%): 33% and 11%
  Population Normal (%): 100%
  Population Pyknosed Nuclei (%): 21% and 18%
  Population Tubulin-Different-Phenotype (%): 63% and 40%
[2]; [9]
  Population Apoptotic (%): 76% and 90%
  Population Hoechst High Intensity Objects (%): 0% and 2%
  Population Membrane Permeable-Phenotype (%): 100% and 50%
  Population Mitochondria Different-Phenotype (%): 100% and 79%
  Population Mitotic Cells (%): 23% and 10%
  Population Normal (%): 100% and 97%
  Population Pyknosed Nuclei (%): 43% and 56%
  Population Tubulin-Different-Phenotype (%): 100% and 89%
[3]; [4]
  Population Apoptotic (%): 39% and 48%
  Population Fragmented Nuclei (%): 3% and 2%
  Population Healthy Nuclei (%): 83% and 85%
  Population Hoechst High Intensity Objects (%): 7% and 8%
  Population Membrane Permeable-Phenotype (%): 4% and 5%
  Population Mitochondria Different-Phenotype (%): 32% and 29%
  Population Mitotic Cells (%): 60% and 51%
  Population Normal (%): 92% and 91%
  Population Pyknosed Nuclei (%): 13% and 12%
  Population Tubulin-Different-Phenotype (%): 94% and 91%
  Total Cell Count: 593 and 650
[3]; [5]
  Population Apoptotic (%): 72% and 76%
  Population Fragmented Nuclei (%): 2% and 4%
  Population Healthy Nuclei (%): 75% and 78%
  Population Hoechst High Intensity Objects (%): 20% and 28%
  Population Membrane Permeable-Phenotype (%): 2% and 4%
  Population Mitochondria Different-Phenotype (%): 73% and 75%
  Population Mitotic Cells (%): 27% and 23%
  Population Normal (%): 79% and 71%
  Population Pyknosed Nuclei (%): 21% and 17%
  Population Tubulin-Different-Phenotype (%): 60% and 66%
  Total Cell Count: 256 and 344
[3]; [6]
  Population Apoptotic (%): 57% and 51%
  Population Fragmented Nuclei (%): 6% and 5%
  Population Healthy Nuclei (%): 87% and 86%
  Population Hoechst High Intensity Objects (%): 8%
  Population Membrane Permeable-Phenotype (%): 4%
  Population Mitochondria Different-Phenotype (%): 21% and 18%
  Population Mitotic Cells (%): 42% and 48%
  Population Normal (%): 91%
  Population Pyknosed Nuclei (%): 6% and 8%
  Population Tubulin-Different-Phenotype (%): 81% and 83%
  Total Cell Count: 811 and 859
[3]; [7]
  Population Apoptotic (%): 89% and 76%
  Population Fragmented Nuclei (%): 3% and 1%
  Population Healthy Nuclei (%): 62% and 73%
  Population Hoechst High Intensity Objects (%): 25% and 29%
  Population Membrane Permeable-Phenotype (%): 7% and 0%
  Population Mitochondria Different-Phenotype (%): 74% and 79%
  Population Mitotic Cells (%): 10% and 23%
  Population Normal (%): 74% and 70%
  Population Pyknosed Nuclei (%): 33% and 24%
  Population Tubulin-Different-Phenotype (%): 60% and 57%
  Total Cell Count: 303 and 369
[3]; [8]
  Population Apoptotic (%): 32% and 29%
  Population Fragmented Nuclei (%): 11% and 10%
  Population Healthy Nuclei (%): 83% and 85%
  Population Hoechst High Intensity Objects (%): 9% and 10%
  Population Membrane Permeable-Phenotype (%): 7% and 5%
  Population Mitochondria Different-Phenotype (%): 5% and 4%
  Population Mitotic Cells (%): 67% and 70%
  Population Normal (%): 90% and 89%
  Population Pyknosed Nuclei (%): 4%
  Population Tubulin-Different-Phenotype (%): 60% and 62%
  Total Cell Count: 1468 and 1438
[3]; [9]
  Population Apoptotic (%): 87% and 89%
  Population Fragmented Nuclei (%): 9% and 8%
  Population Healthy Nuclei (%): 43% and 53%
  Population Hoechst High Intensity Objects (%): 31% and 32%
  Population Membrane Permeable-Phenotype (%): 4% and 1%
  Population Mitochondria Different-Phenotype (%): 81% and 83%
  Population Mitotic Cells (%): 12% and 10%
  Population Normal (%): 68% and 67%
  Population Pyknosed Nuclei (%): 47% and 38%
  Population Tubulin-Different-Phenotype (%): 52% and 58%
  Total Cell Count: 355 and 410
